From PubChem BioAssay
Shown are actives, neighbours in structure and some others; about 1.6% of the full set was active somewhere.
TDP2 inh = human TDP2 enzyme inhibitors, primary screen, biochemical, epi absorbance, recombinant enzyme. Tyrosyl-DNA phosphodiesterase 2 (Homo sapiens), O95551. T5PNP hydrolysis, p-nitrophenol absorbance 415 nm. inhibition, % at 12.8 µM. 0.34% of 370,000 active. AID 720702, 2013;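 active means inhibition above the mean of all tested compounds plus 3 SD, set per campaign, cut at about 25% in these data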;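 further: 0% = DMSO with enzyme and 100% = buffer with substrate but no TDP2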
Target sequence (O95551 whole entry, looked up): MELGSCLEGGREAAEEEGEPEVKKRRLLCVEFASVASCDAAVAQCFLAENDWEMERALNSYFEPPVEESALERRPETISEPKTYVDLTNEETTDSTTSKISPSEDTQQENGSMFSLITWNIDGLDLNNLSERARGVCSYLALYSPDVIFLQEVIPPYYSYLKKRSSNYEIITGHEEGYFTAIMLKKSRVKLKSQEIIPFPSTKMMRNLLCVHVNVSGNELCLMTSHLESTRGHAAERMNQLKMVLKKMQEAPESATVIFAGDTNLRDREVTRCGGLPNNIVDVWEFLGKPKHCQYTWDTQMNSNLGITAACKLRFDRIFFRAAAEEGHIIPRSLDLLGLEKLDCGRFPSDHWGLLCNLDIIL
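System – recombinant human TDP2 · Quantity – TDP2 enzyme at 120 nM final · Doses – single concentration, 12.8 µM nominal, with 1% DMSO · Incubation – 2 h at 37 °C · Measured by – epi absorbance of p-nitrophenol freed from T5PNP by hydrolysis · Read-out – % inhibition relative to enzyme-containing and enzyme-free wells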
MBD2 DNA inh = inhibitors of MBD2 binding to methylated DNA, primary screen, biochemical, TR-FRET, DNA-binding domain, human | Methyl-CpG-binding domain protein 2 (Homo sapiens), Q9UBB5 | MBD2 binding to methylated oligonucleotide | inhibition, % at 4.4 µM | 0.31% of 370,000 active | AID 686964, 2013; in the data active means inhibition above about 13%
UHRF1 MBD2 ctr = UHRF1 methylated DNA binding inhibitors, primary screen, counter-screen for MBD2 inhibitor project, biochemical, TR-FRET, human UHRF1, single concentration. E3 ubiquitin-protein ligase UHRF1 (Homo sapiens), Q96T88. UHRF1 binding to methylated oligo. inhibition, % at 4.4 µM. 0.75% of 370,000 active. AID 687016, 2013; in the data active means inhibition above about 21%;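 further: UHRF1 SRA domain binding a hemimethylated CpG hairpin DNA probe; 0% = median of test compound wells and 100% = reference inhibitor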
LEDGF integ inh = blockers of LEDGF/p75-dependent integrase strand transfer – biochemical, TR-FRET, high throughput, primary screen; TR-FRET IN-LEDGF/p75 DNA integration, Eu/Cy5; AID 743269, 2014; 0.64% of 370,000 active; inhibition, % at 3.7 µM; HIV-1 integrase (with human LEDGF/p75);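 active means inhibition above the screen-wide mean plus 3 SD, cut at about 13% in these data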;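 further: signal is the Cy5 over europium emission ratio at 671 and 618 nm; 0% = plate median of compound wells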
* hit, by the source's call.

SMILES	TDP2 inh	MBD2 DNA inh	UHRF1 MBD2 ctr	LEDGF integ inh
Cc1ccc(S(=O)(=O)N(C)C[C@H]2Oc3cc(C#CC4CCCC4)ccc3S(=O)(=O)N([C@H](C)CO)C[C@H]2C)cc1	-2	5	22*	0
c1ccc(-c2cc(NCCN3CCCCC3)c3ccccc3n2)cc1	0	13	21*	-2
CCc1c(Cc2cccc(F)c2)ncn1CCc1ccccc1OC	3	-3	0	6
CC(C(=O)OCC(=O)Nc1ccc2c(c1)OCO2)N1C(=O)c2ccccc2C1=O (stereo not drawn)	9	34*	19	3
CCCCCC(=O)NC(=S)Nc1ccccc1C(=O)OC	5	12	24*	6
O=C(NC1CCSc2ccccc21)c1cc([N+](=O)[O-])ccc1N1CCOCC1 (stereo not drawn)	18	-2	2	14*
COc1cccc(OCC(C)CN2CCC(C(O)(c3ccccc3)c3ccccc3)CC2)c1 (stereo not drawn)	-9	-4	0	-2
O=C(COC(=O)c1ccc([N+](=O)[O-])s1)c1ccc[nH]1	35*	3	-3	4
C[C@H](O)[C@@H]1CN2CCc3c([nH]c4cccc(-c5ccccc5)c34)[C@@H]2C[C@@H]1N(C)C(=O)c1ccco1	6	-10	-5	2
O=C(O)c1ccc(CNCc2cccc(OCc3ccc(F)cc3)c2)cc1	1	0	2	-4
CCOC(=O)C(C)Oc1cc(Cl)c(C=O)cc1OC (stereo not drawn)	13	-1	62*	2
Cc1ccc(NC(=S)N2CCN(c3ccccc3F)CC2)c(C)c1	1	3	24*	-1
Cc1ccc(C(=O)NCC(=O)N(C)CC(=O)Nc2c(Cl)cccc2Cl)s1	-15	-5	23*	-1
CC(=O)Nc1cc(-c2ccc(N3CCN(C)CC3)cc2)cn2c(-c3ccc(S(C)(=O)=O)cc3)cnc12	4	2	25*	1
CCN(CC)C(=O)CC[C@@H]1CC[C@]2(CCCN(C(=O)c3ccco3)C2)O1	11	0	0	-2
Cc1ccc(-n2c(SCc3ccc(Cl)c(Cl)c3)nnc2-c2ccc(C(C)(C)C)cc2)cc1	1	-6	0	-4
CN(Cc1ccccc1)C(=O)c1csc([C@@H]2O[C@H](CO)[C@@H](O)[C@H]2O)n1	-7	0	4	-2
Cc1cccc(-n2nc3c(c2NC(=O)c2ccco2)CSC3)c1C	-4	1	6	29*
CC(NC(=O)c1ccc(CS(=O)(=O)c2cccc(C(F)(F)F)c2)o1)c1ccc2c(c1)OCCO2 (stereo not drawn)	-10	2	42*	-5
Nc1ccc(C(=O)OCC(=O)Nc2cc([N+](=O)[O-])ccc2F)cc1	-4	-4	42*	-5
COC(=O)C1=C(C)N(C)C(=NCc2ccc(OC)cc2)NC1c1ccccc1 (stereo not drawn)	2	-8	-2	-1
O=C(O)c1ccccc1O	4	-6	3	2
CC(C)C[C@@H](CN)NC(=O)c1nc[nH]c1C(=O)N[C@@H](Cc1c[nH]c2ccccc12)C(=O)CNC[C@H](C)NC(=O)c1nc[nH]c1C(=O)N[C@@H](CC(=O)O)C(=O)O	0	7	22*	6
Cn1cccc1C(=O)N1CCN(S(=O)(=O)c2ccc([N+](=O)[O-])cc2)CC1	1	-5	-4	0
CC(=O)c1cccc(NC(=O)CN(c2cccc(F)c2)S(C)(=O)=O)c1	3	2	1	0
SMILES	TDP2 inh	MBD2 DNA inh	UHRF1 MBD2 ctr	LEDGF integ inh
CCOc1ccccc1C(=O)NCC(=O)NNC(=O)c1cccs1	-7	-1	21*	2
Cc1nc2cc(C(=O)N3CCN(C(=O)OCc4ccccc4)CC3)ccc2n1C1CCCC1	-1	-3	1	3
Fc1ccccc1-c1n[nH]c(=S)n1N=Cc1ccc(-c2ccccc2)cc1	-3	1	2	0
N=c1c2c(-c3ccccc3)c(-c3ccccc3)n(CCc3ccccc3)c2ncn1C1CCC(O)CC1 (stereo not drawn)	-8	1	0	-3
O=c1[nH]c(C2CCN(S(=O)(=O)c3ccc4c(c3)OCCO4)CC2)nc2c1nnn2Cc1ccc(F)cc1	5	5	27*	-2
c1ccc(-c2nnc(-c3ccco3)o2)cc1	-6	-1	-4	2
NC(=S)NN=Cc1nccc2ccccc12	-5	-8	-18	1
CN(CC(=O)Nc1c(Cl)cccc1Cl)C(=O)c1cccc(-n2cccc2)c1	15	7	23*	3
CCCC(=O)N1CCCC1(C)C(=O)Nc1ccc(C)c(C)c1 (stereo not drawn)	5	5	0	-1
Cc1ccc(CNC(=O)c2ccc(N3CCC4(CC3)CC(c3ccccc3)=NO4)c([N+](=O)[O-])c2)cc1	8	4	22*	1
CC(=O)Nc1ccc(S(=O)(=O)N2CCSC2c2ccco2)cc1 (stereo not drawn)	-6	12	27*	4
O=C1CC(Nc2ccc(N3CCOCC3)cc2)C(=O)N1Cc1ccccc1 (stereo not drawn)	15	-3	0	22*
CN(C1=C(NC(=O)c2ccccc2)C(=O)c2ccccc2C1=O)C1CCS(=O)(=O)C1 (stereo not drawn)	33*	-12	-10	11
CCO[C@@H]1OC(C(=O)O)=C[C@H](c2ccc(C(F)(F)F)cc2)[C@H]1CCCO	0	-4	77*	2
CN(C)S(=O)(=O)c1cccc(NC(=S)Nc2cccc3cnccc23)c1	28*	-3	2	7
O=C(CN1CCN(S(=O)(=O)c2ccc(Br)cc2)CC1)c1ccc(O)c(O)c1	1	-4	1	42*
Cc1ccc(C(C(=O)NCc2ccc(F)cc2)N(CCCO)C(=O)C2COc3ccccc3O2)o1 (stereo not drawn)	-2	5	23*	1
CS(=O)(=O)N(CC(=O)Nc1ccc(S(=O)(=O)N2CCCC2)cc1)c1cccc(F)c1	2	6	28*	1
Cc1n[nH]c(C)c1S(=O)(=O)NCCc1c[nH]c2ccccc12	9	4	0	-3
O=C(N/N=C/c1ccc(-c2ccccc2C(=O)O)o1)c1cccs1	2	-2	23*	5
COC(=O)c1ccc(Oc2ccc3nncn3n2)cc1	-7	1	-2	-4
CCN(CC)CCNc1ncnc2c1sc1nc(N3CCCC3)c3c(c12)CC(C)(C)OC3	-16	7	23*	3
Cc1ccc(-c2nnc3ccc(SCC(=O)NCc4ccco4)nn23)cc1	0	13	22*	-3
O=C1NC(=Nc2ccc(O)cc2)S/C1=C/c1ccco1	-2	4	1	0
O=C(c1cccs1)n1ccc2ccc(-c3ccc4ccn(Cc5ccccc5)c4c3)cc21	-3	2	2	-5
